In ChEMBL document CHEMBL4229410, “Facile construction of fused benzimidazole-isoquinolinones that induce cell-cycle arrest and apoptosis in colorectal cancer cells” (Bioorg Med Chem, 2018):
pKd: −log10 of the molar value. The source made the active and inactive calls. No cut-off for these calls is given here.

Assays:
[1] = tested on: SW-620; experiment: Inhibition of colony formation in human SW620 cells assessed as reduction in number of colonies at 25 to 75 uM treated for 48 hrs followed by compound washout and measured after 14 hrs by crystal violet staining based assay; format: functional, cell-based
[2] = biological target: 3-phosphoinositide-dependent protein kinase 1 (Homo sapiens, UniProt O15530); experiment: Binding affinity to full length human PDPK1 (M1 to Q556 residues) expressed in bacterial expression system by KINOMEscan assay
[3] = tested on: HT-29; experiment: Upregulation of p21 expression in human HT-29 cells after 48 hrs by Western blot analysis; format: functional, cell-based
[4] = biological target: T1, Serine/threonine-protein kinase pim-1 (Homo sapiens, UniProt P11309); experiment: Inhibition of human PIM1 (A15 to K313 residues) expressed in bacterial expression system assessed as residual activity at 5 uM by KINOMEscan assay relative to control
[5] = biological target: Serine/threonine-protein kinase PLK4 (Homo sapiens) (UniProt O00444); experiment: Inhibition of partial length human PLK4 (M1 to S273 residues) expressed in mammalian expression system assessed as residual activity at 5 uM by KINOMEscan assay relative to control
[6] = biological target: Bone morphogenetic protein receptor type-2 (Homo sapiens, UniProt Q13873); experiment: Binding affinity to human BMPR2 (R179 to Q526 residues) expressed in mammalian expression system by KINOMEscan assay
[7] = biological target: Serine/threonine-protein kinase PLK3 (Homo sapiens, UniProt Q9H4B4); experiment: Binding affinity to partial length human PLK3 (A42 to L334 residues) expressed in mammalian expression system by KINOMEscan assay
[8] = tested on: HT-29; experiment: Induction of apoptosis in human HT-29 cells assessed as reduction in BCL2 expression after 48 hrs by Western blot analysis; format: functional, cell-based
Summary of the method: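 HT29 or SW620 cells were treated at 0, 25, 50 and 75 μM for 48 h and lysed in RIPA with protease and phosphatase inhibitors. Protein was quantified by BCA. 50 μg lysate was run on 8–15% SDS-PAGE and transferred to PVDF. Blocking was 5% BSA/TBST for 2 h; primary antibodies were applied overnight at 4 °C, then HRP secondary 1 h at room temperature.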

[9] = biological target: T2, Fibroblast growth factor receptor 3 (Homo sapiens, UniProt P22607); experiment: Inhibition of partial length human FGFR3 (R442 to S771 residues) expressed in bacterial expression system assessed as residual activity at 5 uM by KINOMEscan assay relative to control
[10] = biological target: Casein kinase I isoform gamma-2 (Homo sapiens, UniProt P78368); experiment: Binding affinity to full length human CSNK1G2 (M1 to K415 residues) expressed in bacterial expression system by KINOMEscan assay
[11] = biological target: T1, Serine/threonine-protein kinase pim-1; experiment: Binding affinity to human PIM1 (A15 to K313 residues) expressed in bacterial expression system by KINOMEscan assay
[12] = biological target: Mitogen-activated protein kinase kinase kinase 9 (Homo sapiens, UniProt P80192); experiment: Inhibition of human MLK1 (V88 to W426 residues) expressed in bacterial expression system assessed as residual activity at 5 uM by KINOMEscan assay relative to control
[13] = biological target: Tyrosine-protein kinase ABL1 (Homo sapiens, UniProt P00519, E255K); experiment: Binding affinity to human phosphorylated ABL1 E255K mutant (S229 to K512 residues) expressed in mammalian expression system by KINOMEscan assay
[14] = biological target: Serine/threonine-protein kinase RIO2 (Homo sapiens, UniProt Q9BVS4); experiment: Binding affinity to human RIOK2 (M1 to D313 residues) expressed in mammalian expression system by KINOMEscan assay
[15] = biological target: Epidermal growth factor receptor (Homo sapiens, UniProt P00533); experiment: Inhibition of partial length human EGFR (R669 to V1011 residues) expressed in bacterial expression system assessed as residual activity at 5 uM by KINOMEscan assay relative to control
[16] = tested on: SW-620; experiment: Inhibition of colony formation in human SW620 cells assessed as reduction in colony size at 25 to 75 uM treated for 48 hrs followed by compound washout and measured after 14 hrs by crystal violet staining based assay; format: functional, cell-based
[17] = tested on: HT-29; experiment: Cell cycle arrest in human HT-29 cells assessed as increase in accumulation at G2/M-phase after 48 hrs by propidium iodide staining based flow cytometry; format: functional
[18] = biological target: Mitogen-activated protein kinase kinase kinase 4 (Homo sapiens, UniProt Q9Y6R4); experiment: Binding affinity to human MAP3K4 (G1319 to E1608 residues) expressed in bacterial expression system by KINOMEscan assay
[19] = biological target: 3-phosphoinositide-dependent protein kinase 1 (Homo sapiens) (UniProt O15530); experiment: Inhibition of full length human PDPK1 (M1 to Q556 residues) expressed in bacterial expression system assessed as residual activity at 5 uM by KINOMEscan assay relative to control
[20] = biological target: Tyrosine-protein kinase receptor UFO (Homo sapiens, UniProt P30530); experiment: Binding affinity to human AXL (R497 to Y821 residues) expressed in bacterial expression system by KINOMEscan assay
[21] = biological target: Serine/threonine-protein kinase STK11 (Homo sapiens, UniProt Q15831); experiment: Binding affinity to full length human LKB1 (M1 to Q433 residues) expressed in bacterial expression system by KINOMEscan assay
[22] = biological target: T2, Fibroblast growth factor receptor 3; experiment: Binding affinity to partial length human FGFR3 (R442 to S771 residues) expressed in bacterial expression system by KINOMEscan assay
[23] = tested on: HT-29; experiment: Cell cycle arrest in human HT-29 cells assessed as accumulation at G1-phase at 25 uM after 48 hrs by propidium iodide staining based flow cytometry (reference value: 41.86%); format: functional
[24] = biological target: Serine/threonine-protein kinase B-raf (Homo sapiens, UniProt P15056, V600E); experiment: Binding affinity to human BRAF (S429 to E741 residues) V600E mutant expressed in mammalian expression system by KINOMEscan assay
[25] = tested on: HT-29; experiment: Cell cycle arrest in human HT-29 cells assessed as accumulation at S-phase at 75 uM after 48 hrs by propidium iodide staining based flow cytometry (reference value: 37.82%); format: functional
[26] = biological target: Insulin-like growth factor 1 receptor (Homo sapiens, UniProt P08069); experiment: Binding affinity to human IGF1R (L972 to D1294 residues) expressed in bacterial expression system by KINOMEscan assay
[27] = biological target: Serine/threonine-protein kinase DCLK1 (Homo sapiens, UniProt O15075); experiment: Binding affinity to partial length human DCAMKL1 (L270 to A662 residues) expressed in mammalian expression system by KINOMEscan assay
[28] = biological target: Non-receptor tyrosine-protein kinase TYK2 (Homo sapiens, UniProt P29597); experiment: Inhibition of human TYK2 JH1 catalytic domain (V877 to C1187 residues) expressed in mammalian expression system assessed as residual activity at 5 uM by KINOMEscan assay relative to control
[29] = biological target: RAF proto-oncogene serine/threonine-protein kinase (Homo sapiens, UniProt P04049); experiment: Inhibition of human RAF1 (I330 to T640 residues) expressed in bacterial expression system assessed as residual activity at 5 uM by KINOMEscan assay relative to control

Compound: CC(C)CN(C(=O)c1cccnc1)c1c2ccccc2c(=O)n2c1[nH]c1ccccc12
- inhibition [1]: Active
- pKd [2]: ≤ 5.30
- Activity [3]: Dose-dependent effect
- Activity [4]: 83%
- Activity [5]: 100%
- pKd [6]: ≤ 5.30
- pKd [7]: ≤ 5.30
- Activity [8]: Dose-dependent effect
- Activity [9]: 80%
- pKd [10]: ≤ 5.30
- pKd [11]: ≤ 5.30
- Activity [12]: 84%
- pKd [13]: ≤ 5.30
- pKd [14]: ≤ 5.30
- Activity [15]: 100%
- inhibition [16]: Active
- Activity [17]: Dose-dependent effect
- pKd [18]: ≤ 5.30
- Activity [19]: 93%
- pKd [20]: ≤ 5.30
- pKd [21]: ≤ 5.30
- pKd [22]: ≤ 5.30
- Activity [23]: 42.5%
- pKd [24]: ≤ 5.30
- Activity [25]: 33.33%
- pKd [26]: ≤ 5.30
- pKd [27]: ≤ 5.30
- Activity [28]: 73%
- Activity [29]: 89%
